Experimental data taken from ChEMBL document CHEMBL1649313, “T-2307 shows efficacy in a murine model of Candida glabrata infection despite in vitro trailing growth phenomena” (2010).
Activity calls are given as the source filed them. The rule behind the calls is not given here. *1 amine or outer side, *2 acyl side, *3 side chain or, on linkers, in order; H or OH if unused. Where a SMILES comes first, the peptide text is derived from it. Bridges are numbered along the chain shown (N, C = ends). [ ]: non-standard residue; d: D form. The star is where a group is joined. hTyr(3S-OH,4S-OH,3'-OSO3H) = N[C@H](C(=O)O)[C@H](O)[C@@H](O)c1ccc(O)c(OS(=O)(=O)O)c1; Orn(4R-OH,5R-OH) = O=C([C@H](C[C@@H](O)[C@@H](O)N[*:3])N[*:1])[*:2]; Pro(3S-OH,4S-Me) = C[C@H]1CN[C@H](C(=O)O)[C@H]1O; X1 = CCCCCOc1ccc(-c2cc(-c3ccc(C(=O)*)cc3)no2)cc1; Gln(3R-OH) = NC(=O)C[C@@H](O)[C@H](N)C(=O)O; Hyp = O=C(O)[C@@H]1C[C@@H](O)CN1

Experiments:
[1] = tested on: Nakaseomyces glabratus; test: Antifungal activity against Candida glabrata ATCC 90030 after 48 hrs by broth microdilution method in presence of 2% glucose; format: functional; conditions: ATCC 90030, 48 h
Outline: (§1)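 CLSI M27-A3 broth microdilution in RPMI 1640 (pH 7.0, 0.165 M MOPS) with glucose at 2%, 0.2%, 0.1%, 0.05% or 0.02%, or with 0.2% glycerol in place of glucose. Inoculum from 24-h SDA culture at 35°C, final 1 × 10^3 cells/ml. Incubated 48 h. MIC is the lowest concentration giving a prominent turbidity drop; OD600 also read against the growth control.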

[2] = tested on: Nakaseomyces glabratus; test: Antifungal activity against Candida glabrata ATCC 90030 after 48 hrs by broth microdilution method in presence of 0.2% glucose; format: functional; conditions: ATCC 90030, 48 h; outline: as §1
[3] = tested on: Nakaseomyces glabratus; test: Antifungal activity against Candida glabrata ATCC 90030 after 48 hrs by broth microdilution method in presence of 0.1% glucose; format: functional; conditions: ATCC 90030, 48 h; outline: as §1
[4] = tested on: Nakaseomyces glabratus; test: Antifungal activity against Candida glabrata ATCC 90030 after 48 hrs by broth microdilution method in presence of 0.05% glucose; format: functional; conditions: ATCC 90030, 48 h; outline: as §1
[5] = tested on: Nakaseomyces glabratus; test: Antifungal activity against Candida glabrata ATCC 90030 after 48 hrs by broth microdilution method in presence of 0.02% glucose; format: functional; conditions: ATCC 90030, 48 h; outline: as §1
[6] = tested on: Nakaseomyces glabratus; test: Antifungal activity against Candida glabrata ATCC 90030 after 48 hrs by broth microdilution method in presence of 0.2% glycerol; format: functional; conditions: ATCC 90030, 48 h; outline: as §1
[7] = tested on: Nakaseomyces glabratus; test: Antifungal activity against Candida glabrata ATCC 90030 infected in ICR mouse assessed as fungal load in kidney at 2.5 mg/kg/day, sc for 8 days measured on day 8; format: functional; conditions: route subcutaneous
Outline: (§2)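 Four-week-old male SPF ICR mice made neutropenic with cyclophosphamide ip, 200 mg/kg on day −3 and 100 mg/kg on day +1. Infected iv by tail vein with 7.68 × 10^6 CFU from an overnight SDA culture in saline. Dosed sc once daily for 8 days starting 2 h post-infection, 5 mice per group, saline controls. Kidneys harvested on day 8, homogenates plated on SDA with imipenem, 5 days at 35°C, log CFU counted, Dunnett test.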

[8] = tested on: Nakaseomyces glabratus; test: Antifungal activity against Candida glabrata ATCC 90030 infected in ICR mouse assessed as fungal load in kidney at 5 mg/kg/day, sc for 8 days measured on day 8; format: functional; conditions: route subcutaneous; outline: as §2
[9] = tested on: Nakaseomyces glabratus; test: Antifungal activity against Candida glabrata ATCC 90030 infected in ICR mouse assessed as fungal load in kidney at 10 mg/kg/day, sc for 8 days measured on […]; format: functional; conditions: route subcutaneous
[10] = tested on: Nakaseomyces glabratus; test: Antifungal activity against Candida glabrata ATCC 90030 after 48 hrs by Almar blue assay in presence of 0.2% glucosel; conditions: ATCC 90030, 48 h
[11] = tested on: Nakaseomyces glabratus; test: Antifungal activity against Candida glabrata ATCC 90030 after 24 hrs by broth microdilution method in presence of 2% glucose; format: functional; conditions: ATCC 90030, 24 h
[12] = tested on: Nakaseomyces glabratus; test: Antifungal activity against Candida glabrata ATCC 90030 after 24 hrs by broth microdilution method in presence of 0.2% glucose; format: functional; conditions: ATCC 90030, 24 h
[13] = tested on: Nakaseomyces glabratus; test: Antifungal activity against Candida glabrata ATCC 90030 after 24 hrs by broth microdilution method in presence of 0.1% glucose; format: functional; conditions: ATCC 90030, 24 h
[14] = tested on: Nakaseomyces glabratus; test: Antifungal activity against Candida glabrata ATCC 90030 after 24 hrs by broth microdilution method in presence of 0.05% glucose; format: functional; conditions: ATCC 90030, 24 h
[15] = tested on: Nakaseomyces glabratus; test: Antifungal activity against Candida glabrata ATCC 90030 after 24 hrs by broth microdilution method in presence of 0.02% glucose; format: functional; conditions: ATCC 90030, 24 h
[16] = tested on: Nakaseomyces glabratus; test: Antifungal activity against Candida glabrata ATCC 90030 after 24 hrs by Almar blue assay in presence of 0.2% glucose; conditions: ATCC 90030, 24 h
[17] = tested on: Nakaseomyces glabratus; test: Antifungal activity against Candida glabrata ATCC 90030 infected in ICR mouse assessed as fungal load in kidney at 0.5 mg/kg/day, sc for 8 days measured on day 8; conditions: route subcutaneous
[18] = tested on: Nakaseomyces glabratus; test: Antifungal activity against Candida glabrata ATCC 90030 infected in ICR mouse assessed as fungal load in kidney at 0.25 mg/kg/day, sc for 8 days measured on day 8; conditions: route subcutaneous
[19] = tested on: Nakaseomyces glabratus; test: Antifungal activity against Candida glabrata ATCC 90030 infected in ICR mouse assessed as fungal load in kidney at 0.125 mg/kg/day, sc for 8 days measured on day 8; conditions: route subcutaneous
[20] = tested on: Nakaseomyces glabratus; test: Antifungal activity against Candida glabrata ATCC 90030 assessed as growth inhibition at 0.0039 to 0.125 ug/ml after 48 hrs; format: functional, organism-based
Outline: (§3)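 Inhibition curve in CLSI M27-A3 microdilution: RPMI 1640 with 0.2% glucose, MOPS-buffered to pH 7.0, final inoculum 1 × 10^3 cells/ml. OD600 was read on a microplate spectrophotometer at 24 h and 48 h. Percent inhibition was calculated relative to the growth-control well.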

[21] = tested on: Nakaseomyces glabratus; test: Antifungal activity against Candida glabrata ATCC 90030 assessed as growth inhibition at 0.0039 to 0.125 ug/ml after 24 hrs; format: functional, organism-based; outline: as §3
[22] = tested on: Nakaseomyces glabratus; test: Antifungal activity against Candida glabrata ATCC 90030 infected in ICR mouse assessed as fungal load in kidney at 0.025 mg/kg/day, sc for 8 days measured on day 8; format: functional; conditions: route subcutaneous
Outline: (§4)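 Four-week-old male SPF ICR mice (n=5/group) were made neutropenic with cyclophosphamide 200 mg/kg ip on day −3 and 100 mg/kg on day +1. They were infected iv (tail vein) with 7.68 × 10^6 CFU/mouse in saline. Dosing was sc once daily for 8 days from 2 h post-infection; controls got saline. Day-8 kidney homogenates were plated on SDA with 0.1 mg/ml imipenem, 35°C, 5 days. Result is log CFU/kidneys, Dunnett test versus control.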

[23] = tested on: Nakaseomyces glabratus; test: Antifungal activity against Candida glabrata ATCC 90030 infected in ICR mouse assessed as fungal load in kidney at 0.05 mg/kg/day, sc for 8 days measured on day 8; format: functional; conditions: route subcutaneous; outline: as §4
[24] = tested on: Nakaseomyces glabratus; test: Antifungal activity against Candida glabrata ATCC 90030 infected in ICR mouse assessed as fungal load in kidney at 0.1 mg/kg/day, sc for 8 days measured on day 8; format: functional; conditions: route subcutaneous; outline: as §4

Structure (SMILES) | MIC [1] | MIC [2] | MIC [3] | MIC [4] | MIC [5] | MIC [6] | MIC [10] | log10cfu [17] | log10cfu [18] | log10cfu [19] | also measured
OC(Cn1cncn1)(Cn1cncn1)c1ccc(F)cc1F [FLUCONAZOLE] | 16 µg/mL | 8 µg/mL | 8 µg/mL | 8 µg/mL | 4 µg/mL | 4 µg/mL | 16 µg/mL | – | – | – | log10cfu [7]: 4.96; log10cfu [8]: 5.33; log10cfu [9]: 4.62
CCCCCOc1ccc(-c2cc(-c3ccc(C(=O)N[C@H]4C[C@@H](O)[C@@H](O)NC(=O)[C@@H]5[C@@H](O)[C@@H](C)CN5C(=O)[C@H]([C@H](O)CC(N)=O)NC(=O)[C@H]([C@H](O)[C@@H](O)c5ccc(O)c(OS(=O)(=O)O)c5)NC(=O)[C@@H]5C[C@@H](O)CN5C(=O)[C@H]([C@@H](C)O)NC4=O)cc3)no2)cc1 [MICAFUNGIN] (X1-[Orn(4R-OH,5R-OH)]T[Hyp][hTyr(3S-OH,4S-OH,3'-OSO3H)][Gln(3R-OH)][Pro(3S-OH,4S-Me)]; lactam 1-C) | – | – | – | – | – | 0.125 µg/mL | 0.0625 µg/mL | 3.59 | 5.21 | 5.13 | MIC [11]: 0.0625 µg/mL; MIC [12]: 0.0625 µg/mL; MIC [13]: 0.0625 µg/mL; MIC [14]: 0.0625 µg/mL; MIC [15]: 0.125 µg/mL; MIC [16]: 0.0625 µg/mL
C[C@@H]1[C@H](O)[C@@H](C)/C=C/C=C/C=C/C=C/C=C/C=C/C=C/[C@H](O[C@@H]2O[C@H](C)[C@@H](O)[C@H](N)[C@@H]2O)C[C@@H]2O[C@](O)(C[C@@H](O)C[C@@H](O)[C@H](O)CC[C@@H](O)C[C@@H](O)CC(=O)O[C@H]1C)C[C@H](O)[C@H]2C(=O)O [AMPHOTERICIN B] | 2 µg/mL | 2 µg/mL | 2 µg/mL | 2 µg/mL | 2 µg/mL | 1 µg/mL | – | 2.93 | 4.53 | 4.61 | –
N=C(N)c1ccc(OCCCC2CCN(CCCOc3ccc(C(=N)N)cc3)CC2)cc1 | > 0.125 µg/mL | 0.0039 µg/mL | 0.0039 µg/mL | 0.001 µg/mL | 0.001 µg/mL | 0.0005 µg/mL | – | – | – | – | Activity [20]: Active; Activity [21]: Active; log10cfu [22]: 4.3; log10cfu [23]: 4; log10cfu [24]: 3.86
